# Assay results published in ChEMBL document CHEMBL1275586, “Phenotypic susceptibility to bevirimat in isolates from HIV-1-infected patients without prior exposure to bevirimat” (Antimicrob Agents Chemother, 2010).
# Columns and labels:
# [1] = test system: Human immunodeficiency virus 1; test: Antiviral activity against antiretroviral-pretreated Human immunodeficiency virus 1 isolate 8 infected in human MT-2 cells by XTT assay relative to wild-type; assay type: functional, MT2
# Outline: (§1)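 Patient-derived Gag fragments were pooled as bacterial colonies to keep quasispecies diversity and ligated into the pXXLAI (HIV-1 LAI) backbone. Virus was made by transfecting 293T cells and harvesting supernatant 2 days later. MT-2 cells were infected at 37°C with an inoculum titrated to give an XTT signal-to-noise of 2.5–4.0. Cells were plated into drug dilutions, incubated 5 days at 37°C, and read by XTT absorbance (450−650 nm). EC50 was taken from percent cell death and expressed as fold change versus wild-type LAI.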
# [2] = test system: Human immunodeficiency virus 1; test: Antiviral activity against antiretroviral-pretreated PI-resistant Human immunodeficiency virus 1 isolate 10 harboring deletion at T371 of Gag-SP-1 and Gag-Sp-1 V370I, S373P and I376V mutant gene infected in human MT-2 cells by XTT assay relative to wild-type; assay type: functional, MT2; outline: as §1
# [3] = test system: Human immunodeficiency virus 1; test: Antiviral activity against antiretroviral-pretreated PI-resistant Human immunodeficiency virus 1 isolate 28 infected in human MT-2 cells by XTT assay relative to wild-type; assay type: functional, MT2; outline: as §1
# [4] = test system: Human immunodeficiency virus 1; test: Antiviral activity against Human immunodeficiency virus 1 isolate 6 harboring Gag-SP-1 S373 and A374 mutant infected in human MT-2 cells by XTT-assay relative to wild-type; assay type: functional, MT2
# Outline: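 Patient Gag-protease (SfoI-XmaI) fragments were ligated into the pXXLAI backbone, with colonies pooled to keep quasispecies. Virus came from 293T transfection, harvested at 2 days. MT-2 infection at 37°C used an input giving XTT signal-to-noise of 2.5–4.0 (≈MOI 0.001). Cells at ≈17,000/well with drug dilutions, 5 days, 37°C; XTT 1 h, A450–650. EC50 from % cell death; fold change vs wild-type LAI.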
# [5] = test system: Human immunodeficiency virus 1; test: Antiviral activity against antiretroviral-pretreated PI-resistant Human immunodeficiency virus 1 isolate 2 harboring Gag-SP-1 S373A, A374G and T375A mutant gene infected in human MT-2 cells by XTT assay relative to wild-type
# [6] = test system: Human immunodeficiency virus 1; test: Antiviral activity against antiretroviral-pretreated PI-resistant Human immunodeficiency virus 1 isolate 3 harboring Gag-capsid G357S mutant gene, Gag-Sp-1 V370A and N372H mutant gene and deletion at T371 in Gag-SP-1 infected in human MT-2 cells by XTT assay relative to wild-type; assay type: functional, MT2; outline: as §1
# [7] = test system: Human immunodeficiency virus 1; test: Antiviral activity against Human immunodeficiency virus 1 LAI infected in human MT-2 cells by XTT-assay; assay type: functional, organism-based; details: MT2
# Outline: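 Recombinant virus produced by transfecting 7 μg viral plasmid (pXXLAI backbone; patient-derived SfoI-XmaI fragment for isolates) into 293T cells. Supernatant harvested 2 days later. 2.4 million MT-2 cells infected at 37°C with virus giving XTT signal-to-noise 2.5–4.0, then plated ≈17,000 cells/well with drug dilutions. After 5 days at 37°C, 5% CO2, 1.67 mg/ml XTT added for 1 h. A450–A650 read; EC50 from cell-death curves.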
# [8] = test system: Human immunodeficiency virus 1; test: Antiviral activity against antiretroviral-pretreated PI-resistant Human immunodeficiency virus 1 isolate 20 harboring Gag-capsid G357S mutant gene and Gag-SP1 Q369H and I376V mutant gene infected in human MT-2 cells by XTT assay relative to wild-type; assay type: functional, MT2; outline: as §1
smiles,measurement,setting,value
C=C(C)[C@@H]1CC[C@]2(C(=O)O)CC[C@]3(C)[C@H](CC[C@@H]4[C@@]5(C)CC[C@H](OC(=O)CC(C)(C)C(=O)O)C(C)(C)[C@@H]5CC[C@]43C)[C@@H]12 [BEVIRIMAT],fold change (FC),[1],1.2
same,fold change (FC),[2],>100
same,fold change (FC),[3],1.3
same,fold change (FC),[4],>100
same,fold change (FC),[5],>100
same,fold change (FC),[6],>100
same,EC50,[7],34 nM
same,fold change (FC),[8],2.1
